Measurements taken from ChEMBL document CHEMBL3098028, “Synthesis and in vitro and in vivo pharmacological evaluation of new 4-aminoquinoline-based compounds” (ACS Med Chem Lett, 2013).
Converted amounts (≈) assume the structure as drawn.

Legend:
[1] = test system: Plasmodium berghei; experiment: Antimalarial activity against Plasmodium berghei ANKA infected in C57BL/6 mouse assessed as reduction in parasitemia at 1 mg/kg, po qd for 4 days measured on day 7 by light microscopic analysis relative to control; type: functional; parameters: scale not given: the % may be the effect or the level left
Method in brief: (§1)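 Male C57/BL6 mice were infected with P. berghei ANKA and dosed orally once daily for four days at 1, 10, 5 or 20 mg/kg, with 5 mice per dose group. The negative control received blank formulation solution. Blood smears were taken on days 3, 5 and 7, and parasitemia was read by light microscopy. The result is % parasitemia reduction on day 7 versus placebo.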

[2] = test system: Plasmodium berghei; experiment: Antimalarial activity against Plasmodium berghei ANKA infected in C57BL/6 mouse assessed as reduction in parasitemia at 5 mg/kg, po qd for 4 days measured on day 7 by light microscopic analysis relative to control; type: functional; parameters: scale not given: the % may be the effect or the level left; method in brief: as §1
[3] = test system: Plasmodium berghei; experiment: Antimalarial activity against Plasmodium berghei ANKA infected in C57BL/6 mouse assessed as reduction in parasitemia at 10 mg/kg, po qd for 4 days measured on day 7 by light microscopic analysis relative to control; type: functional; parameters: scale not given: the % may be the effect or the level left; method in brief: as §1
[4] = test system: Plasmodium berghei; experiment: Antimalarial activity against Plasmodium berghei ANKA infected in C57BL/6 mouse assessed as reduction in parasitemia at 20 mg/kg, po qd for 4 days measured on day 7 by light microscopic analysis relative to control; type: functional; parameters: scale not given: the % may be the effect or the level left; method in brief: as §1
[5] = test system: Mus musculus; experiment: AUC (0 to infinity) in C57BL/6 mouse at 20 mg/kg, po; type: ADME, organism-based, Plasma; parameters: time infinity, dose 20 mg/kg, route oral; details: in vivo
Method in brief: (§2)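 Healthy male C57/BL6 mice received a single intravenous dose (2.5 or 5.0 mg/kg) or oral dose (20 or 40 mg/kg). Plasma concentrations were followed over time to give AUC0-∞ in min·μmol/L, alongside t1/2, CL, Vd, Vss, Cmax, Tmax and oral bioavailability. Values are means of five animals.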

[6] = test system: Mus musculus; experiment: AUC (0 to infinity) in C57BL/6 mouse at 40 mg/kg, po; type: ADME, organism-based, Plasma; parameters: time infinity, dose 40 mg/kg, route oral; details: in vivo; method in brief: as §2
[7] = test system: Mus musculus; experiment: AUC (0 to infinity) in C57BL/6 mouse at 5 mg/kg, iv; type: ADME, organism-based, Plasma; parameters: dose 5 mg/kg, route intravenous, time infinity; details: in vivo; method in brief: as §2
[8] = test system: Mus musculus; experiment: AUC (0 to infinity) in C57BL/6 mouse at 2.5 mg/kg, iv; type: ADME, organism-based, Plasma; parameters: time infinity, dose 2.5 mg/kg, route intravenous; details: in vivo; method in brief: as §2
[9] = test system: Liver microsome; experiment: Drug metabolism in rat liver microsomes assessed as 2-(5-((4-chlorophenyl)(2-(7-chloroquinolin-4-ylamino)ethylamino)methyl)-1H-tetrazol-1-yl)-2-methylpropan-1-ol level at 5 uM after 1 hr by LC-MS/MS analysis; type: ADME
[10] = test system: Liver microsome; experiment: Drug metabolism in rat liver microsomes assessed as 4-(2-((1-tert-butyl-1H-tetrazol-5-yl)(4-chlorophenyl)methylamino)ethylamino)-7-chloroquinoline 1-oxide level at 5 uM after 1 hr by LC-MS/MS analysis; type: ADME
[11] = test system: Liver microsome; experiment: Drug metabolism in human liver microsomes assessed as 2-(5-((4-chlorophenyl)(2-(7-chloroquinolin-4-ylamino)ethylamino)methyl)-1H-tetrazol-1-yl)-2-methylpropan-1-ol level at 5 uM after 1 hr by LC-MS/MS analysis; type: ADME
[12] = test system: Liver microsome; experiment: Drug metabolism in human liver microsomes assessed as 4-(2-((1-tert-butyl-1H-tetrazol-5-yl)(4-chlorophenyl)methylamino)ethylamino)-7-chloroquinoline 1-oxide level at 5 uM after 1 hr by LC-MS/MS analysis; type: ADME
[13] = Drug metabolism in hepatocytes (unknown origin) assessed as 2-(5-((4-chlorophenyl)(2-(7-chloroquinolin-4-ylamino)ethylamino)methyl)-1H-tetrazol-1-yl)-2-methylpropan-1-ol level at 5 uM after 6 hrs by LC-MS/MS analysis; type: ADME, cell-based, Hepatocyte
[14] = Drug metabolism in hepatocytes (unknown origin) assessed as 4-(2-((1-tert-butyl-1H-tetrazol-5-yl)(4-chlorophenyl)methylamino)ethylamino)-7-chloroquinoline 1-oxide level at 5 uM after 6 hrs by LC-MS/MS analysis; type: ADME, cell-based, Hepatocyte
[15] = Hepatic extraction ratio in mouse liver microsomes at 1 uM after 40 mins; type: ADME, Microsome; details: read-out: ERH
[16] = Hepatic extraction ratio in human liver microsomes at 1 uM after 40 mins; type: ADME; details: read-out: ERH
[17] = test system: CHO; experiment: Cytotoxicity against CHO cells; type: cell-based; details: Cricetulus griseus
[18] = Kinetic solubility of the compound in 0.01 M HCl at pH 2 after 2 hrs by HPLC analysis; type: physicochemical; details: read-out: Kinetic_solubility
[19] = Kinetic solubility of the compound in phosphate buffered saline at pH 7.4 after 2 hrs by HPLC analysis; type: physicochemical; details: read-out: Kinetic_solubility
[20] = test system: Plasmodium falciparum; experiment: Resistance index, ratio of IC50 for chloroquine-resistant Plasmodium falciparum K1 to IC50 for chloroquine-sensitive Plasmodium falciparum 3D7; type: functional
[21] = test system: Plasmodium falciparum; experiment: Antiplasmodial activity against chloroquine-resistant Plasmodium falciparum W2 after 24 hrs by [3H]hypoxanthine incorporation assay; type: functional, organism-based
Method in brief: (§3)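 Antiplasmodial testing was done at the Swiss Tropical and Public Health Institute. Chloroquine, the reference drug, was tested as its diphosphate salt.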

[22] = test system: Plasmodium falciparum; experiment: Antiplasmodial activity against chloroquine-resistant Plasmodium falciparum K1 after 24 hrs by [3H]hypoxanthine incorporation assay; type: functional, organism-based; method in brief: as §3
[23] = test system: Plasmodium falciparum; experiment: Antiplasmodial activity against chloroquine-sensitive Plasmodium falciparum 3D7 after 24 hrs by [3H]hypoxanthine incorporation assay; type: functional, organism-based; method in brief: as §3

CC(C)(C)n1nnnc1C(NCCNc1ccnc2cc(Cl)ccc12)c1ccc(Cl)c(Cl)c1 (configuration not stated)
Activity [1]: 22.7% | Activity [2]: 46.9% | Activity [3]: 41.4% | Activity [4]: 44.5% | AUC [5]: 256 µmol·min/L | AUC [6]: 287 µmol·min/L | AUC [7]: 222 µmol·min/L | AUC [8]: 104 µmol·min/L | Drug metabolism [9]: Active | Drug metabolism [10]: Active | Drug metabolism [11]: Active | Drug metabolism [12]: Active | Drug metabolism [13]: Active | Drug metabolism [14]: Active | hepatic extraction ratio at 40 min, 1 µM [15]: > 0.8 | hepatic extraction ratio at 40 min, 1 µM [16]: > 0.8 | IC50 [17]: 10500 nM | solubility kinetic at 2 h [18]: 194 µM (≈ 97.9 µg/mL) | solubility kinetic at 2 h [19]: 25 µM (≈ 12.6 µg/mL) | Ratio IC50 [20]: 20 | IC50 [21]: 30.5 nM | IC50 [22]: 8 nM | IC50 [23]: 0.4 nM

CC(C)(C)n1nnnc1C(NCCCNc1ccnc2cc(Cl)ccc12)c1ccccc1 (configuration not stated)
Ratio IC50 [20]: 13.5 | IC50 [21]: 39 nM | IC50 [22]: 27 nM | IC50 [23]: 2 nM
